{"source": "paper PMC7482441", "about": "(Pharmacological Research, 2020)", "key": {"[1]": {"tested_on": "healthy male subjects", "settings": "earlier Merck KGaA phase I studies; cited from earlier work"}, "[2]": {"tested_on": "KLK6", "test": "Circulating biomarker, baseline vs 4-week treatment", "type": "in vivo, human", "settings": "20 DMD patients, OLink, p-value 0.0004, FDR 0.20"}, "[3]": {"tested_on": "FAS", "test": "Circulating biomarker, baseline vs 4-week treatment", "type": "in vivo, human", "settings": "20 DMD patients, OLink, p-value 0.0007, FDR 0.24"}, "[4]": {"tested_on": "CCL15", "test": "Circulating biomarker, baseline vs 4-week treatment", "type": "in vivo, human", "settings": "20 DMD patients, OLink, p-value 0.0003, FDR 0.17"}, "[5]": {"tested_on": "ambulant boys with DMD", "test": "Phase Ib safety assessments", "type": "in vivo, human", "in_short": "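Open-label study in boys aged 6–14 with genetically confirmed DMD, walking ≥75 m and on stable corticosteroids ≥6 months. Dosing was oral, 50–300 mg TID for 4 weeks, in 4 ascending cohorts. Assessments at screening, weeks 1, 2 and 4, and 1–2 weeks post-treatment: physical exam, AEs, supine/standing blood pressure and heart rate, respiratory rate. Also 12-lead ECG with QT, read locally and centrally, plus blood/urine haematology and biochemistry.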"}, "[6]": {"settings": "Cohort 1 N = 5, 150 to 225 mg daily oral, 4 weeks"}, "[7]": {"settings": "Cohort 2 N = 5, 300 to 450 mg daily oral, 4 weeks"}}}
{"compound": "[H]/N=C(\\N)NC(=O)c1cc(S(C)(=O)=O)c(S(C)(=O)=O)cc1C", "note": "[Rimeporide]", "values": [{"measurement": "maximum tolerated dose", "setting": "[1]", "value": "could not be defined"}, {"measurement": "KLK6: Term (TRT, linear mixed effect model, Day 28 vs Day 0)", "setting": "[2]", "value": "−0.2612"}, {"measurement": "FAS: Term (TRT, linear mixed effect model, Day 28 vs Day 0)", "setting": "[3]", "value": "−0.2823"}, {"measurement": "CCL15: Term (TRT, linear mixed effect model, Day 28 vs Day 0)", "setting": "[4]", "value": "−0.4489"}, {"measurement": "12-lead ECGs", "setting": "[5]; 4-week treatment", "value": "no clinically important changes"}, {"measurement": "Abdominal pain upper: patients (events)", "setting": "[5]; All patients N = 20, 4 weeks", "value": "2 (3 events)"}, {"measurement": "Chills: patients (events)", "setting": "[5]; All patients N = 20, 4 weeks", "value": "1 (2 events)"}, {"measurement": "Cough: patients (events)", "setting": "[5]; All patients N = 20, 4 weeks", "value": "3 (3 events)"}, {"measurement": "Dizziness: patients (events)", "setting": "[5]; All patients N = 20, 4 weeks", "value": "1 (1 event)"}, {"measurement": "Ear and labyrinth disorders: patients (events)", "setting": "[5]; All patients N = 20, 4 weeks", "value": "1 (1 event)"}, {"measurement": "Fall: patients (events)", "setting": "[5]; All patients N = 20, 4 weeks", "value": "1 (1 event)"}, {"measurement": "Flushing: patients (events)", "setting": "[5]; All patients N = 20, 4 weeks", "value": "2 (3 events)"}, {"measurement": "Gastrointestinal disorders: patients (events)", "setting": "[5]; All patients N = 20, 4 weeks", "value": "6 (10 events)"}, {"measurement": "General disorders and administration site conditions: patients (events)", "setting": "[5]; All patients N = 20, 4 weeks", "value": "2 (3 events)"}, {"measurement": "Infections and infestations: patients (events)", "setting": "[5]; All patients N = 20, 4 weeks", "value": "4 (4 events)"}, {"measurement": "Injury, poisoning and procedural complications: patients (events)", "setting": "[5]; All patients N = 20, 4 weeks", "value": "1 (1 event)"}, {"measurement": "Mouth ulceration: patients (events)", "setting": "[5]; All patients N = 20, 4 weeks", "value": "1 (1 event)"}, {"measurement": "Nervous system disorders: patients (events)", "setting": "[5]; All patients N = 20, 4 weeks", "value": "7 (8 events)"}, {"measurement": "Oropharyngeal pain: patients (events)", "setting": "[5]; All patients N = 20, 4 weeks", "value": "1 (1 event)"}, {"measurement": "Presyncope: patients (events)", "setting": "[5]; All patients N = 20, 4 weeks", "value": "1 (1 event)"}, {"measurement": "Pyrexia: patients (events)", "setting": "[5]; All patients N = 20, 4 weeks", "value": "1 (1 event)"}, {"measurement": "Respiratory, thoracic and mediastinal disorders: patients (events)", "setting": "[5]; All patients N = 20, 4 weeks", "value": "4 (4 events)"}, {"measurement": "Tympanic membrane perforation: patients (events)", "setting": "[5]; All patients N = 20, 4 weeks", "value": "1 (1 event)"}, {"measurement": "Vascular disorders: patients (events)", "setting": "[5]; All patients N = 20, 4 weeks", "value": "2 (3 events)"}, {"measurement": "Vomiting: patients (events)", "setting": "[5]; All patients N = 20, 4 weeks", "value": "2 (2 events)"}, {"measurement": "Abdominal pain upper: patients (events)", "setting": "[5]; [6]", "value": 0}, {"measurement": "Any treatment-emergent adverse event: patients (events)", "setting": "[5]; [6]", "value": "2 (6 events)"}, {"measurement": "Chills: patients (events)", "setting": "[5]; [6]", "value": "1 (2 events)"}, {"measurement": "Cough: patients (events)", "setting": "[5]; [6]", "value": 0}, {"measurement": "Diarrhoea: patients (events)", "setting": "[5]; [6]", "value": 0}, {"measurement": "Dizziness: patients (events)", "setting": "[5]; [6]", "value": 0}, {"measurement": "Ear and labyrinth disorders: patients (events)", "setting": "[5]; [6]", "value": 0}, {"measurement": "Fall: patients (events)", "setting": "[5]; [6]", "value": "1 (1 event)"}, {"measurement": "Flushing: patients (events)", "setting": "[5]; [6]", "value": 0}, {"measurement": "Gastrointestinal disorders: patients (events)", "setting": "[5]; [6]", "value": 0}, {"measurement": "General disorders and administration site conditions: patients (events)", "setting": "[5]; [6]", "value": "1 (2 events)"}, {"measurement": "Headache: patients (events)", "setting": "[5]; [6]", "value": "1 (1 event)"}, {"measurement": "Infections and infestations: patients (events)", "setting": "[5]; [6]", "value": 0}, {"measurement": "Injury, poisoning and procedural complications: patients (events)", "setting": "[5]; [6]", "value": "1 (1 event)"}, {"measurement": "Mouth ulceration: patients (events)", "setting": "[5]; [6]", "value": 0}, {"measurement": "Nasopharyngitis: patients (events)", "setting": "[5]; [6]", "value": 0}, {"measurement": "Nervous system disorders: patients (events)", "setting": "[5]; [6]", "value": "1 (1 event)"}, {"measurement": "Oropharyngeal pain: patients (events)", "setting": "[5]; [6]", "value": 0}, {"measurement": "Presyncope: patients (events)", "setting": "[5]; [6]", "value": 0}, {"measurement": "Pyrexia: patients (events)", "setting": "[5]; [6]", "value": 0}, {"measurement": "Respiratory, thoracic and mediastinal disorders: patients (events)", "setting": "[5]; [6]", "value": 0}, {"measurement": "Tympanic membrane perforation: patients (events)", "setting": "[5]; [6]", "value": 0}, {"measurement": "Vascular disorders: patients (events)", "setting": "[5]; [6]", "value": 0}, {"measurement": "Vomiting: patients (events)", "setting": "[5]; [6]", "value": 0}, {"measurement": "Abdominal pain upper: patients (events)", "setting": "[5]; [7]", "value": 0}, {"measurement": "Any treatment-emergent adverse event: patients (events)", "setting": "[5]; [7]", "value": "1 (3 events)"}, {"measurement": "Chills: patients (events)", "setting": "[5]; [7]", "value": 0}, {"measurement": "Cough: patients (events)", "setting": "[5]; [7]", "value": "1 (1 event)"}, {"measurement": "Diarrhoea: patients (events)", "setting": "[5]; [7]", "value": 0}, {"measurement": "Dizziness: patients (events)", "setting": "[5]; [7]", "value": 0}, {"measurement": "Ear and labyrinth disorders: patients (events)", "setting": "[5]; [7]", "value": 0}, {"measurement": "Fall: patients (events)", "setting": "[5]; [7]", "value": 0}, {"measurement": "Flushing: patients (events)", "setting": "[5]; [7]", "value": 0}, {"measurement": "Gastrointestinal disorders: patients (events)", "setting": "[5]; [7]", "value": "1 (1 event)"}, {"measurement": "General disorders and administration site conditions: patients (events)", "setting": "[5]; [7]", "value": 0}, {"measurement": "Headache: patients (events)", "setting": "[5]; [7]", "value": 0}, {"measurement": "Infections and infestations: patients (events)", "setting": "[5]; [7]", "value": "1 (1 event)"}, {"measurement": "Injury, poisoning and procedural complications: patients (events)", "setting": "[5]; [7]", "value": 0}, {"measurement": "Mouth ulceration: patients (events)", "setting": "[5]; [7]", "value": "1 (1 event)"}, {"measurement": "Nasopharyngitis: patients (events)", "setting": "[5]; [7]", "value": "1 (1 event)"}, {"measurement": "Nervous system disorders: patients (events)", "setting": "[5]; [7]", "value": 0}]}
